RGS4 act = potentiators or activators of RGS4. B-score at 10 µM. HEK293 M3R/inducible RGS4, carbachol calcium flux Fluo4; hits give low values. 310,000 compounds, 0.92% hits. AID 463111;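 active = B-score of the integrated calcium signal more than 4 SD below the library mean, with starting fluorescence not abnormally high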;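 also: negative B-score means reduced calcium response which marks RGS4 activation or potentiation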
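Material: M3R-expressing HEK293 line, RGS4 induced by doxycycline | Schedule: Overnight RGS4 induction, 30 min dye load 37 °C, 20 min compound RT | Measured by: Fluo4 fluorescence kinetic imaging of calcium | Read-out: Integrated calcium ratio converted to B score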
MrgX1 agonist = agonists of human MrgX1 receptor; AID 588627; MrgX1-HEK293 cells, Fluo-4 calcium fluorescence, agonist mode; hits give high values; 310,000 compounds, 0.44% hits; Q96LB2; B-score at 10 µM;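 active = calcium response B-score plate-corrected fluorescence ratio at least 3 library SD, with starting fluorescence B-score inside 5 SD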
Target sequence (Q96LB2 whole entry, looked up): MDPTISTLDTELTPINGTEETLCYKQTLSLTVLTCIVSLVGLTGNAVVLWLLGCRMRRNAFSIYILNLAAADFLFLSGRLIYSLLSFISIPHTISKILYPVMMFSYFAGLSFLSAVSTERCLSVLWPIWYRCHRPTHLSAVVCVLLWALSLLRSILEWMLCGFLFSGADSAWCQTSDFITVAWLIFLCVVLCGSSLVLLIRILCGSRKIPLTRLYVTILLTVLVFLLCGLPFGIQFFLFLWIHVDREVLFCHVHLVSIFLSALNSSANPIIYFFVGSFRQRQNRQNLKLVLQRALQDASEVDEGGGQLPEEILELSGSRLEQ
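Material: MrgX1-expressing HEK293 cells / Dosing: compound as first of three additions / Incubation: overnight seeding, then 1 h dark dye loading / Signal: Fluo-4 NW calcium fluorescence / Evaluation: B-scored fluorescence response ratio / Benchmarks: positive and negative control wells on each plate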
RGS4 inh = inhibitors of human RGS4. 310,000 compounds, 0.45% hits. P49798. B-score at 10 µM. HEK293 M3R/RGS4 inducible, Fluo-4 calcium flux; hits give high values; triggered by carbachol at its EC20;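 active = B-score, a plate-corrected calcium signal, over three deviations above library mean, with baseline fluorescence within five deviations of library mean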;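 also: RGS4 expression induced by doxycycline in cells with stable M3 receptor; B-score is computed from the integrated fluorescence ratio over baseline after carbachol; higher B-score means a larger calcium signal and so more RGS4 inhibition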
Target sequence (P49798 whole entry, looked up): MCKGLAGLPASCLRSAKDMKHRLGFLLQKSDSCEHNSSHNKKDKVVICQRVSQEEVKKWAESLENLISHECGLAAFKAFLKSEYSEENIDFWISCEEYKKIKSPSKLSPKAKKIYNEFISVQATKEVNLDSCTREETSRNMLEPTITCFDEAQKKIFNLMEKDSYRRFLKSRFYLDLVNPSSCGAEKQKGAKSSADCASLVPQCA
MrgX1 allo act = human MrgX1 positive allosteric modulation, primary screen | 310,000 compounds, 0.63% hits | B-score at 10 µM | MrgX1-HEK293, Fluo-4 calcium flux, FDSS; hits give high values | AID 588675 | Q96LB2;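 active = plate-corrected calcium response at least 3 library SD above typical, normal starting fluorescence, not activating the receptor alone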;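 also: compound read alongside a low EC10 to EC30 dose of BAM8-22 agonist; peak minus trough fluorescence over baseline measured at the second addition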
MrgX1 antagonist = antagonists of human MrgX1 receptor; Q96LB2; MRGX1-HEK293 calcium flux, Fluo-4, BAM8-22 antagonism; hits give low values; B-score at 10 µM; 310,000 compounds, 1.3% hits;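 active = calcium-response B-score plate-corrected more than 3 library SD below zero, starting fluorescence within 5 deviations, no agonist response on first addition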;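 also: peak minus trough fluorescence over baseline after final BAM8-22 challenge near maximal dose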
RGS4 activ val = confirmation of RGS4 activators | inhibition, % at 10 µM | shares compounds with RGS4 act | 1,100 compounds, 89% hits | AID 602282 | HEK293 M3R/RGS4 inducible, carbachol calcium flux Fluo4;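 active = inhibition above 3 SD of the buffer control wells, cut at about 41% in these data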;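 also: signal is the integrated peak-minus-minimum Fluo4 fluorescence over baseline ratio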
M3R Ca counter = counter-screen for RGS4 activators: effect in non-induced cells; shares compounds with RGS4 act; HEK293 M3R non-induced RGS4, Fluo4 calcium flux; after carbachol challenge at its EC90; inhibition, % at 10 µM; 1,100 compounds, 82% hits; AID 602283;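 active = inhibition exceeding 3 SD of buffer-only control wells, cut at about 26% in these data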;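 also: percent drop in integrated peak-minus-baseline over baseline Fluo4 ratio after carbachol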
MrgX1 ag reconf = human MrgX1 agonism, re-confirmation screen. activation, % at 10 µM. AID 602412. 600 compounds, 78% hits. MrgX1-HEK293, Fluo-4 calcium fluorescence, FDSS. shares compounds with MrgX1 agonist;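 active = calcium signal rise, corrected for plate position, at least 3 library SD high, with starting brightness within 5 such deviations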
MrgX1 allo conf = reconfirmed allosteric activator of human MrgX1 receptor; shares compounds with MrgX1 allo act; MrgX1-HEK293, Fluo-4 calcium fluorescence, FDSS; activation (ratio percentage), % at 10 µM; 1,200 compounds, 13% hits;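 active = ratio at least 3 SD above the weak peptide control, stable starting fluorescence, no direct agonism earlier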;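 also: compound followed by low BAM8-22 agonist challenge near EC20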
MrgX1 ant reconf = confirmation of human MrgX1 receptor antagonists; shares compounds with MrgX1 antagonist; 2,300 compounds, 19% hits; remaining BAM8-22 calcium response % of control (hits give low values), % at 10 µM; MrgX1-HEK293, BAM8-22 calcium flux, Fluo-4; hits give low values; AID 602420;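 active = remaining agonist calcium response no higher than 100% minus 3 SD of agonist-only control wells, with starting fluorescence near control levels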;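 also: agonist BAM8-22 given at a near maximal EC90 to ECmax level; peak minus minimum fluorescence divided by baseline after agonist addition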
HEK293 Ca flux = counter-screen for MrgX1 antagonists: effect in parental HEK293 cells | Fluo-4 calcium fluorescence, FDSS | fluorescence ratio F(max-min)/F0 at 10 µM | shares compounds with MrgX1 antagonist | 4,000 compounds, 2% hits;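 active = duplicate-averaged calcium fluorescence ratio at least three times the standard deviation of buffer wells, a nonspecific response in parental cells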
HEK293 Ca counter = activity in parental HEK293 cells without MrgX1; shares compounds with MrgX1 antagonist; parental HEK293 calcium flux, Fluo-4 fluorescence ratio; hits give high values; fluorescence ratio F(max-min)/F0 at 10 µM; 4,000 compounds, 0.4% hits;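 active = calcium fluorescence ratio, averaged over duplicates, at least 3 SD of the buffer-well ratio, meaning a nonspecific response in receptor-free cells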;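 also: untransfected parental HEK293 lacking MrgX1 used as counterscreen for MrgX1 allosteric activators; fluorescence change taken during the second addition on a kinetic imager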
HEK293 Ca cntr2 = counter-screen for MrgX1 activators: effect in parental HEK293 cells. shares compounds with MrgX1 antagonist. Fluo-4 calcium fluorescence (FDSS); hits give high values. fluorescence ratio F(max-min)/F0 at 10 µM. 4,000 compounds, 8.7% hits. AID 624115;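 active = calcium fluorescence ratio at least three times the spread of buffer wells, meaning a non-specific response in parental cells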
Active calls of the source: *; i = inactive; nt = not tested or not shown. In the library only some 3.5% were active in any assay of this set; here they are far more common.

SMILES	RGS4 act	MrgX1 agonist	RGS4 inh	MrgX1 allo act	MrgX1 antagonist	RGS4 activ val	M3R Ca counter	MrgX1 ant reconf	HEK293 Ca flux	HEK293 Ca counter	HEK293 Ca cntr2	others
CCOC(=O)Cc1csc(NC(=O)c2sc3nc4c(C)cc(C)cc4cc3c2N)n1	-8.6*	i	i	i	-9.2*	84*	63*	i	i	i	i
COc1cccc(N2CCN(c3ncnc4c3[nH]c3ccccc34)CC2C)c1 (stereo unspecified)	-9*	i	i	i	-15*	94*	83*	4.6%*	i	i	i
COc1ccc(CC(=O)Nc2nc(-c3ccc(F)c(F)c3)cs2)cc1	-10*	i	i	i	i	92*	96*	nt	nt	nt	nt
COc1ccc(OC)c(NCc2nnc(-c3ccccc3)o2)c1	i	i	i	i	i	nt	nt	nt	nt	nt	nt
CC(=O)c1sc(NC(=O)Cc2c(F)cccc2Cl)nc1C	i	i	i	i	i	nt	nt	nt	nt	nt	nt
O=C(Nc1nccs1)c1ccc(CSc2ccccc2)o1	i	i	i	i	i	nt	nt	nt	nt	nt	nt
CCOC(=O)c1ccc2c(c1)nc(-c1ccc(F)cc1)c1nccn12	i	i	i	i	i	nt	nt	nt	nt	nt	nt
CCN(CC)CC#CCC(O)(c1ccccc1)C1CCCC1 (stereo unspecified)	-7.9*	i	i	i	-8.7*	94*	91*	i	i	i	i
Cc1sc2nc(SCC(=O)N3CCCC3)[nH]c(=O)c2c1C	i	i	i	i	i	nt	nt	nt	nt	nt	nt
O=C(CSc1ccc(Cl)cc1)Nc1cccc(-c2nc3ncccc3o2)c1	-8.7*	i	i	i	i	92*	92*	nt	nt	nt	nt
O=C1N/C(=N\N=C\c2cccs2)SC1Cc1ccc(Cl)cc1 (stereo unspecified)	i	i	i	i	i	nt	nt	nt	nt	nt	nt
Cc1cc(-c2cccs2)c2c(N)c(C(=O)c3ccc4c(c3)OCO4)sc2n1	-7.9*	i	i	i	-8.3*	93*	96*	i	0.65*	i	i
CCN(CC(=O)Nc1ccccc1OC)C(=O)c1cc(-c2ccccc2)nn1-c1ccccc1	-7.8*	i	i	i	i	92*	67*	nt	nt	nt	nt
CCN(CC)CCOC(=O)c1c(C)oc2ccc(OC)cc12	-7.8*	i	i	i	-5.2*	67*	84*	i	i	i	i
O=C(CNC(=O)c1ccccc1F)NNC(=O)c1ccccc1O	i	i	i	i	i	nt	nt	nt	nt	nt	nt
O=S(=O)(Nc1cc2nc3ccccc3nc2n1Cc1ccccc1)c1ccc(Cl)cc1	-14*	45*	i	i	i	94*	88*	nt	0.037*	i	i	MrgX1 ag reconf=i
COc1cccc(-c2csc(N3CCN(C(=O)Nc4ccc(Cl)cc4)CC3)n2)c1	-8.4*	i	i	i	-6.1*	87*	56*	75%*	i	i	i
CC1(c2nnc(-c3ccc(F)cc3)o2)CC(c2c(Cl)cccc2Cl)=NO1 (stereo unspecified)	i	i	i	i	i	nt	nt	nt	nt	nt	nt
CC1Cc2cc(/C(O)=C3/C(=O)C(=O)N(CCCn4ccnc4)C3c3ccc(F)cc3)ccc2O1 (stereo unspecified)	i	i	i	i	i	nt	nt	nt	nt	nt	nt
CNS(=O)(=O)c1cccc(C(=O)OCc2cc(=O)oc3c(C)c(O)ccc23)c1	-8.2*	i	i	i	-9.4*	85*	70*	54%*	i	i	i
Cc1cc(OCC(=O)Nc2ccc(S(=O)(=O)N3CCN(C)CC3)cc2)ccc1Cl	-8.3*	i	i	i	i	0	0	nt	nt	nt	nt
CCOC(=O)c1ccc(NC(=S)N2CCSC2c2ccc(Cl)cc2)cc1 (stereo unspecified)	-8.8*	i	i	i	-6.3*	94*	91*	58%*	i	49*	i
O=C(Nc1cccc(Cl)c1)c1ccccc1	nt	i	nt	i	i	nt	nt	nt	nt	nt	nt
CC(C)CN(C(=O)COC(=O)C12CC3CC(CC(C3)C1)C2)c1c(N)n(Cc2ccccc2)c(=O)[nH]c1=O	i	i	i	i	i	nt	nt	nt	nt	nt	nt
CN(Cc1ccccc1)c1nc2c(c(=O)n(C)c(=O)n2C)n1CCCc1ccccc1	-8.5*	i	i	8.9*	i	75*	84*	nt	i	i	i	MrgX1 allo conf=i
SMILES	RGS4 act	MrgX1 agonist	RGS4 inh	MrgX1 allo act	MrgX1 antagonist	RGS4 activ val	M3R Ca counter	MrgX1 ant reconf	HEK293 Ca flux	HEK293 Ca counter	HEK293 Ca cntr2	others
O=C(Nc1ncccc1Cl)c1cc2ccccc2o1	i	i	i	i	i	nt	nt	nt	nt	nt	nt
C#CCOCCOCCOCCNc1nc(N2CCN(C(=O)CCCCCCCCCCNC(=O)[C@H]([C@@H](C)CC)n3cc(CCCCN=C(N)N)nn3)CC2)nc(N2CCN(C(=O)CCCCCCCCCCNC(=O)[C@@H]([C@H](C)O)n3cc(C)nn3)CC2)n1	nt	i	nt	i	i	nt	nt	nt	nt	nt	nt
COc1ccc2nc3sc(C(=O)NCCCN4CCc5ccccc5C4)cc3cc2c1	-8.2*	i	i	i	i	74*	84*	nt	nt	nt	nt
CCN=C1SC(C(=O)Nc2cccc(Br)c2)CC(=O)N1CC (stereo unspecified)	-7.8*	i	i	i	i	56*	84*	nt	nt	nt	nt
CCOC(=O)COc1nc2c(c(-c3ccco3)c1C#N)CCc1ccccc1-2	-7.8*	i	i	i	i	82*	37*	nt	nt	nt	nt
CS(=O)(=O)c1ccc(Cl)c(NC(=O)Cc2ccsc2)c1	i	i	i	i	i	nt	nt	nt	nt	nt	nt

Source: PubChem
